The source made the active and inactive calls.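 The calls were made as follows: active = spectra count ratio compound/DMSO 0.5 or lower for pPAFAH, with at most one off-target serine hydrolase also that low; inactive = ratio above 0.5 for pPAFAH, or two-plus off-targets hit.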
Legend:
Assay in all cases: serine hydrolase selectivity in brain membranes, late-stage follow-up, selectivity assay for pPAFAH inhibitor project, biochemical, LC-MS/MS, mouse brain membrane proteome (AID 588785)
[1] = system: Parl; settings: ABPP-MudPIT FP-biotin spectral counts, at 1 µM, active compounds read low
Summary of the method: (§1)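 medium = Tris buffer pH 8.0, 50 mM | system = mouse brain membrane proteome | quantity = 1 mg/mL membrane protein | signal = ABPP-MudPIT LC-MS/MS spectral counting | doses = 1 µM compound, single dose | probe or stimulus = 5 µM FP-biotin probe | repeats = 3–4 biological replicates | timing = 30 min 37 °C compound, 2 h 25 °C probe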

[2] = system: Apeh; settings: ABPP-MudPIT FP-biotin spectral counts, at 1 µM, active compounds read low
Summary of the method: as §1

[3] = system: Lipe; settings: ABPP-MudPIT FP-biotin spectral counts, at 1 µM, active compounds read low
Summary of the method: as §1

[4] = system: Magl; settings: ABPP-MudPIT FP-biotin spectral counts, at 1 µM, active compounds read low
Summary of the method: as §1

[5] = system: Abhd12; settings: ABPP-MudPIT FP-biotin spectral counts, at 1 µM, active compounds read low
Summary of the method: as §1

[6] = system: Fam108a; settings: ABPP-MudPIT FP-biotin spectral counts, at 1 µM, active compounds read low
Summary of the method: as §1

[7] = system: Abhd3; settings: ABPP-MudPIT FP-biotin spectral counts, at 1 µM, active compounds read low
Summary of the method: as §1

[8] = system: Lactb; settings: ABPP-MudPIT FP-biotin spectral counts, at 1 µM, active compounds read low
Summary of the method: as §1

[9] = system: Pnpla6; settings: ABPP-MudPIT FP-biotin spectral counts, at 1 µM, active compounds read low
Summary of the method: as §1

[10] = system: Fam108b1; settings: ABPP-MudPIT FP-biotin spectral counts, at 1 µM, active compounds read low
Summary of the method: as §1

[11] = system: Acot1; settings: ABPP-MudPIT FP-biotin spectral counts, at 1 µM, active compounds read low
Summary of the method: as §1

[12] = system: Fam108c1; settings: ABPP-MudPIT FP-biotin spectral counts, at 1 µM, active compounds read low
Summary of the method: as §1

[13] = molecular target: Acyl-protein thioesterase 1 (Mus musculus) (UniProt P97823); settings: ABPP-MudPIT FP-biotin spectral counts, Lypla1, at 1 µM, active compounds read low
Acyl-protein thioesterase 1 (Mus musculus), sequence (P97823 whole entry, looked up): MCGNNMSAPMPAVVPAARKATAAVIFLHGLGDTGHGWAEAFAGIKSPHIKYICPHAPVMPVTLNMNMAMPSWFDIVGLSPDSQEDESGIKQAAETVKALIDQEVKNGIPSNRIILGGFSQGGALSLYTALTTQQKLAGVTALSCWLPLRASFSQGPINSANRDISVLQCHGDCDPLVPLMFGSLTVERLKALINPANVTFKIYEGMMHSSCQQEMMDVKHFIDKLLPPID
Summary of the method: as §1

[14] = system: Pafah1b3; settings: ABPP-MudPIT FP-biotin spectral counts, at 1 µM, active compounds read low
Summary of the method: as §1

[15] = system: Ache; settings: ABPP-MudPIT FP-biotin spectral counts, at 1 µM, active compounds read low
Summary of the method: as §1

[16] = system: Es1; settings: ABPP-MudPIT FP-biotin spectral counts, at 1 µM, active compounds read low
Summary of the method: as §1

[17] = system: Prcp; settings: ABPP-MudPIT FP-biotin spectral counts, at 1 µM, active compounds read low
Summary of the method: as §1

[18] = system: Pla2g15; settings: ABPP-MudPIT FP-biotin spectral counts, at 1 µM, active compounds read low
Summary of the method: as §1

[19] = system: Nceh1; settings: ABPP-MudPIT FP-biotin spectral counts, at 1 µM, active compounds read low
Summary of the method: as §1

[20] = system: Pme1; settings: ABPP-MudPIT FP-biotin spectral counts, at 1 µM, active compounds read low
Summary of the method: as §1

[21] = system: Acot7; settings: ABPP-MudPIT FP-biotin spectral counts, at 1 µM, active compounds read low
Summary of the method: as §1

[22] = system: Acot3; settings: ABPP-MudPIT FP-biotin spectral counts, at 1 µM, active compounds read low
Summary of the method: as §1

[23] = system: Acot6; settings: ABPP-MudPIT FP-biotin spectral counts, at 1 µM, active compounds read low
Summary of the method: as §1

[24] = system: Tpp2; settings: ABPP-MudPIT FP-biotin spectral counts, at 1 µM, active compounds read low
Summary of the method: as §1

[25] = system: Dpp9; settings: ABPP-MudPIT FP-biotin spectral counts, at 1 µM, active compounds read low
Summary of the method: as §1

[26] = molecular target: Abhd4 (UniProt Q8VD66); settings: ABPP-MudPIT FP-biotin spectral counts, at 1 µM, active compounds read low
Abhd4, sequence (Q8VD66 whole entry, looked up): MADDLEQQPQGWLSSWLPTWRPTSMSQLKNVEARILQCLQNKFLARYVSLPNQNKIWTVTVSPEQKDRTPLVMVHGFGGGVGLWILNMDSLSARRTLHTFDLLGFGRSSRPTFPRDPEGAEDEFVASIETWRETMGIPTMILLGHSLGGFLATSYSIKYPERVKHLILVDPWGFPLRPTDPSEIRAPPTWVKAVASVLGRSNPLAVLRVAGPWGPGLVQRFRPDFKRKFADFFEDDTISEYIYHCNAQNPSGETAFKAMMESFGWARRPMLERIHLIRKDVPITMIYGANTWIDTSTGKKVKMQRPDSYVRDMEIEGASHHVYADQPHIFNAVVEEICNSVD
Summary of the method: as §1

[27] = system: Lyplal1; settings: ABPP-MudPIT FP-biotin spectral counts, at 1 µM, active compounds read low
Summary of the method: as §1

[28] = system: Bat5; settings: ABPP-MudPIT FP-biotin spectral counts, at 1 µM, active compounds read low
Summary of the method: as §1

[29] = molecular target: Prolyl endopeptidase (Mus musculus) (UniProt Q9QUR6); settings: ABPP-MudPIT FP-biotin spectral counts, Prep, at 1 µM, active compounds read low
Prolyl endopeptidase (Mus musculus), sequence (Q9QUR6 whole entry, looked up): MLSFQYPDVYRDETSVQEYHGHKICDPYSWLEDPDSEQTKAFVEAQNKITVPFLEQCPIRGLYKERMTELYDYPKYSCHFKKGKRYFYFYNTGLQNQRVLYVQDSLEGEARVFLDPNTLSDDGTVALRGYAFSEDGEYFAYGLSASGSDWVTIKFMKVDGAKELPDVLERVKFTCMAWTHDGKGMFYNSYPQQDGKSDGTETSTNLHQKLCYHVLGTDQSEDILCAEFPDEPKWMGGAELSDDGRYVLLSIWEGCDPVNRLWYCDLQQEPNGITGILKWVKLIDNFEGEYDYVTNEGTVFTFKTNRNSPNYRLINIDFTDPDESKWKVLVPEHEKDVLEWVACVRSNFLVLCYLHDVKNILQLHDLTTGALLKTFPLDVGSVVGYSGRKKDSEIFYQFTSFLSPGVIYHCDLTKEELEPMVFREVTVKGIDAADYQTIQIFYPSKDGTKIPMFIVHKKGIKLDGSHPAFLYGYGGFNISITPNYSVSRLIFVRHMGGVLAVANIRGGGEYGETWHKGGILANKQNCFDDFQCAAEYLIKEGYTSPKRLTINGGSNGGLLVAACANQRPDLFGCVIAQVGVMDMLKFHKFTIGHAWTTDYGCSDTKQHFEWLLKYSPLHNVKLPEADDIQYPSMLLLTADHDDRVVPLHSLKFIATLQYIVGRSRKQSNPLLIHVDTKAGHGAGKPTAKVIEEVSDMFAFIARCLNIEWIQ
Summary of the method: as §1

[30] = system: Rbbp9; settings: ABPP-MudPIT FP-biotin spectral counts, at 1 µM, active compounds read low
Summary of the method: as §1

[31] = system: Faah; settings: ABPP-MudPIT FP-biotin spectral counts, at 1 µM, active compounds read low
Summary of the method: as §1

[32] = system: Prepl; settings: ABPP-MudPIT FP-biotin spectral counts, at 1 µM, active compounds read low
Summary of the method: as §1

[33] = molecular target: Platelet-activating factor acetylhydrolase (Mus musculus) (UniProt Q60963); settings: ABPP-MudPIT FP-biotin spectral counts, Pla2g7 (pPAFAH), at 1 µM, active compounds read low
Platelet-activating factor acetylhydrolase (Mus musculus), sequence (Q60963 whole entry, looked up): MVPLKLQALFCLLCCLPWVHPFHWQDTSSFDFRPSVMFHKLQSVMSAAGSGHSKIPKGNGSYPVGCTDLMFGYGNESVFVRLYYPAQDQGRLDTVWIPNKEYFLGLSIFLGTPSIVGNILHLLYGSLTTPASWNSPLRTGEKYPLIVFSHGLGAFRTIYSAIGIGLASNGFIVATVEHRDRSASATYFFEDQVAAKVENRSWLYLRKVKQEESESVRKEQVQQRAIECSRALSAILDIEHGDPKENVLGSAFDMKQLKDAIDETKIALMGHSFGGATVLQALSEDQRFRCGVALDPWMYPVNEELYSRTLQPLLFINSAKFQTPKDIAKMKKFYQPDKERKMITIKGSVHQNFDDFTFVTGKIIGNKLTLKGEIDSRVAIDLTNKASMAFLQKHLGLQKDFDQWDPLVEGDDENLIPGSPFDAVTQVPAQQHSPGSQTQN
Summary of the method: as §1

[34] = system: Lypla2; settings: ABPP-MudPIT FP-biotin spectral counts, at 1 µM, active compounds read low
Summary of the method: as §1

[35] = molecular target: Palmitoyl-protein thioesterase ABHD10, mitochondrial (Mus musculus) (UniProt Q6PE15); settings: ABPP-MudPIT FP-biotin spectral counts, at 1 µM, active compounds read low
Palmitoyl-protein thioesterase ABHD10, mitochondrial (Mus musculus), sequence (Q6PE15 whole entry, looked up): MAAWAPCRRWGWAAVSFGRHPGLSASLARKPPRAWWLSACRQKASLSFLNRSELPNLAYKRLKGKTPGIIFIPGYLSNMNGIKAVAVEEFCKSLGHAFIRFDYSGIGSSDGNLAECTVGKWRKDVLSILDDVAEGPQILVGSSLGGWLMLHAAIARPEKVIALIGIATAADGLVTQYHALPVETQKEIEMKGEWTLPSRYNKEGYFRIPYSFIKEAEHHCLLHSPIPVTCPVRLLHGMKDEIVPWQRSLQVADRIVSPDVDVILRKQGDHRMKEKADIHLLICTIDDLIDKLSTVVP
Summary of the method: as §1

[36] = system: Esd; settings: ABPP-MudPIT FP-biotin spectral counts, at 1 µM, active compounds read low
Summary of the method: as §1

[37] = system: Fasn; settings: ABPP-MudPIT FP-biotin spectral counts, at 1 µM, active compounds read low
Summary of the method: as §1

[38] = system: Acot2; settings: ABPP-MudPIT FP-biotin spectral counts, at 1 µM, active compounds read low
Summary of the method: as §1

[39] = system: Dpp8; settings: ABPP-MudPIT FP-biotin spectral counts, at 1 µM, active compounds read low
Summary of the method: as §1

[40] = system: Pnpla8; settings: ABPP-MudPIT FP-biotin spectral counts, at 1 µM, active compounds read low
Summary of the method: as §1

[41] = system: Pafah1b2; settings: ABPP-MudPIT FP-biotin spectral counts, at 1 µM, active compounds read low
Summary of the method: as §1

[42] = system: Abhd11; settings: ABPP-MudPIT FP-biotin spectral counts, at 1 µM, active compounds read low
Summary of the method: as §1

[43] = molecular target: Monoacylglycerol lipase ABHD6 (Mus musculus) (UniProt Q8R2Y0); settings: ABPP-MudPIT FP-biotin spectral counts, at 1 µM, active compounds read low
Monoacylglycerol lipase ABHD6 (Mus musculus), sequence (Q8R2Y0 whole entry, looked up): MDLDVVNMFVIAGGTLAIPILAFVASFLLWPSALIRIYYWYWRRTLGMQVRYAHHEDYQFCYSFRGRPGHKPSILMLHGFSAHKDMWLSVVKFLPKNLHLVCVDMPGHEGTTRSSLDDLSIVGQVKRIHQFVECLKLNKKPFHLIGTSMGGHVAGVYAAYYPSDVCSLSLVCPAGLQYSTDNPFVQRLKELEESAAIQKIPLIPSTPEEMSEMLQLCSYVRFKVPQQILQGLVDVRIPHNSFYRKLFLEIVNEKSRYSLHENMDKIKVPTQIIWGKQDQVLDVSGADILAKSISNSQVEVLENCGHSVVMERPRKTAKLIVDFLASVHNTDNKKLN
Summary of the method: as §1

Measured: spectra count ratio compound/DMSO

Cc1cc(N2CCN(C(=O)Oc3ccc(-c4ccccc4)cn3)CC2)c2ccccc2n1
active: [16] 0 | [33] 0.1
inactive: [1] 1.1 | [2] 0.9 | [3] 1.3 | [4] 1.3 | [5] 1.1 | [6] 0.9 | [7] 1.3 | [8] 0.7 | [9] 0.8 | [10] 1.1 | [11] 1 | [12] 1 | [13] 1.6 | [14] 0.8 | [15] 0.9 | [17] 1 | [18] 0.8 | [19] 1.1 | [20] 1.3 | [21] 0.7 | [22] 0.8 | [23] 1 | [24] 1.2 | [25] 1.1 | [26] 1 | [27] 1.2 | [28] 0.9 | [29] 1.2 | [30] 1.3 | [31] 0.8 | [32] 1.1 | [34] 1.7 | [35] 1.5 | [36] 1.2 | [37] 1 | [38] 1.4 | [39] 0.9 | [40] 0.9 | [41] 0.8 | [42] 1 | [43] 1.1
